KCNK9 block: KCNK9 potassium channel inhibitors, primary screen, HEK293 cells, thallium flux. Potassium channel subfamily K member 9 (Homo sapiens), Q9NPC2. FluxOR thallium flux fluorescence; stronger effect = lower value. B-score at 10 µM. hit rate 1.2% among 310,000;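 active = ratio B-score over 3 SD below the library mean, with starting fluorescence within 5 SD of its mean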;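 also: negative B-score means less thallium flux so channel inhibition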
Target sequence (Q9NPC2 whole entry, looked up): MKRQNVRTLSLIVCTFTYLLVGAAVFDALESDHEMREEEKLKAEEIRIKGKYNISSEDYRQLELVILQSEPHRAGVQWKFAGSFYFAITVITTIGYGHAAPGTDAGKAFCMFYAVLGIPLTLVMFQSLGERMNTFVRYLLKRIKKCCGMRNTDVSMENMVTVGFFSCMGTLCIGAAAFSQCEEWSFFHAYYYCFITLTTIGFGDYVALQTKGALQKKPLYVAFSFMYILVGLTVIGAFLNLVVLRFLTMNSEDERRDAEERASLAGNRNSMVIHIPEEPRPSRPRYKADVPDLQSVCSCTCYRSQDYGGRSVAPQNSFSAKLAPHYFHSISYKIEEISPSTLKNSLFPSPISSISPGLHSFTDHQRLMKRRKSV
KCNK3 block: human KCNK3 channel inhibitors, primary screen, CHO cells, FluxOR thallium flux, B-score; Potassium channel subfamily K member 3 (Homo sapiens), O14649; FluxOR fluorescence; stronger effect = lower value; B-score at 10 µM; hit rate 0.84% among 340,000; AID 602410, 2012;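 active = B-score under library mean minus 4 SD, starting fluorescence ratio at most library mean plus 5 SD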;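 also: more negative B-score means stronger inhibition of thallium flux through KCNK3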
KCNQ1 act: potentiators or activators of KCNQ1 channel, primary screen, cell-based, thallium flux, high-throughput; CHO-K1 KCNQ1, thallium flux FluxOR fluorescence; stronger effect = higher value; B-score at 10 µM; hit rate 0.35% among 310,000;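 active = fluorescence ratio B-score, a plate-corrected score, at least three library SD, with initial intensity B-score within 5 SD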
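Schedule – 37 °C overnight plating, 90-min dark dye load, 20-min compound pretreatment · System – stable KCNQ1 CHO-K1 line · Probe or stimulus – thallium- and potassium-containing depolarizing buffer · Measured by – kinetic FluxOR fluorescence, 10 s baseline plus 110 s post-stimulus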
KCNQ1 inh: inhibitors of human KCNQ1 channel, primary screen, cell-based, thallium flux, high-throughput; CHO-K1 KCNQ1, FluxOR thallium flux fluorescence; stronger effect = higher value; hit rate 1.3% among 310,000; Potassium voltage-gated channel subfamily KQT member 1 (Homo sapiens), P51787; B-score at 10 µM;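 active = compounds whose thallium flux B-score, printed positive for inhibition, exceeds three library SD while starting fluorescence stays within three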;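 also: channel opened by potassium depolarization with thallium stimulus after 20 min compound exposure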
hERG rescue: hERG rescue from dofetilide block, primary screen, cell-based, CHO-hERG, FluxOR thallium flux, dofetilide IC70; hit rate 0.51% among 310,000; activation (rescue from dofetilide block), less the hit threshold, % at 10 µM; Voltage-gated inwardly rectifying potassium channel KCNH2 (Homo sapiens), Q12809; dofetilide IC70 present;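 active = activation above the mean of controls blocked by dofetilide plus 5 SD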;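 also: thallium influx through hERG after potassium depolarization seen as dye fluorescence rise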
Kir21 block: inhibitors of mouse Kir2.1 inward-rectifier potassium channel; Inward rectifier potassium channel 2 (Mus musculus), P35561; HEK293-Kir2.1, FluxOR thallium flux fluorescence; stronger effect = lower value; B-score at 10 µM; hit rate 0.85% among 310,000; AID 1672, 2009;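 active = fluorescence ratio B-score at or below minus 3 SD of library scores, with starting-brightness B-score within 2 SD, cut at about -4.2 in these data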;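 also: channel flux triggered by added potassium and thallium sulfate stimulus; B-score of peak minus minimum fluorescence over baseline after thallium stimulus; more negative B-score means stronger Kir2.1 block with less thallium influx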
* marks the source's active call; other numbers are inactive results; i = inactive; . = no result given. A selection: hits, their analogues and other compounds. The true share with any hit is near 3.8%.

SMILES	KCNK9 block	KCNK3 block	KCNQ1 act	KCNQ1 inh	hERG rescue	Kir21 block
O=C(CCCCCn1nnc2ccccc2c1=O)Nc1ccccc1Cl	i	i	i	i	-7	0.68
O=C1CC(O)(C(F)(F)F)Oc2c1ccc1ccccc21 (configuration not stated)	i	i	8*	i	6.8*	0.51
O=C(COc1ccc(Br)cc1CNC1CCCCC1)NCCc1ccccc1	i	i	i	8*	-14	-4.2
O=C(Nc1ccc(N2CCOCC2)cc1N1CCOCC1)c1ccccc1	.	i	.	.	.	.
Cc1cccc(OCC(=O)NC(Cc2c[nH]c3ccccc23)C(=O)O)c1C (configuration not stated)	i	i	i	i	-4	-0.08
CCN(CC)S(=O)(=O)c1ccc(NC(=O)c2nc3nc(C)cc(C)n3n2)cc1	i	.	i	i	-15	0.42
Cc1ccc(-c2cc(C(=O)Nc3ccncc3)c3ccccc3n2)cc1	i	i	i	i	-7	-2.6
CCCC1=C(C(=O)OCC)C(c2cccs2)C(C#N)=C(N)O1 (configuration not stated)	i	i	i	i	-12	-1.9
S=C(NNc1ccc2ccccc2c1)NC1CCCCC1	i	i	i	i	-7	0.52
CC(Sc1nnc(N)s1)C(=O)c1c(N)n(C)c(=O)n(C)c1=O (configuration not stated)	.	i	.	.	.	.
COc1cccc(C(=O)C2CCCN(Cc3ccc(OC)c(Cn4cncn4)c3)C2)c1 (configuration not stated)	i	i	i	i	-15	1.4
CN1CCC(OC(=O)c2ccccc2)CC1	i	i	i	i	-6	0.23
Cc1ccc(S(=O)(=O)CCC(=O)Nc2sccc2C#N)cc1	i	i	i	i	-5	-4.6*
CCCc1[nH]nc2c1C(c1cccc(OC(=O)c3ccco3)c1)C(C#N)=C(N)O2 (configuration not stated)	i	i	i	i	4.6*	0.21
O=[N+]([O-])c1ccc(NC(=S)NCCc2ccc(Cl)cc2)cc1	i	i	i	8*	-14	-0.44
CC(C)(C)C(=O)CC(=O)Nc1ccc(Cl)c(N)c1	i	i	i	i	4.9*	0.02
Cn1c(SCc2nc3ccccc3c(=O)[nH]2)nc2ccccc21	i	i	i	i	-8	-0.17
O=C(Nc1ccccc1)N1CCN(c2cccc(C(F)(F)F)c2)CC1	-7.4*	i	i	i	-9	-0.25
Cc1nn(CC2CC2)c(=O)n1-c1ccc(F)cc1	i	i	10*	i	0	0.51
Cc1cc(C(=O)C(C)OC(=O)c2cnccn2)c(C)n1-c1ccccc1 (configuration not stated)	i	i	i	i	-12	-1.5
COc1ccc(Nc2c3c(nc4ccccc24)CCC3)cc1	i	i	i	i	-11	-12*
Cc1oc2cc([N+](=O)[O-])c(O)c([N+](=O)[O-])c2c1C(=O)c1ccc(Cl)cc1	i	i	i	6*	-10	4.2
O=C(Nn1c(C2CCCCC2)nc2ccccc2c1=O)c1ccc(Cl)c([N+](=O)[O-])c1	i	i	i	9*	-12	-0.7
COc1cc(Cl)c(C)cc1NC(=O)COC(=O)C1=COCCO1	i	i	i	i	-12	0.85
CC(Nc1cc(N2CCNCC2)ccc1[N+](=O)[O-])c1ccccc1 (configuration not stated)	i	i	i	i	-9	-7.5*
SMILES	KCNK9 block	KCNK3 block	KCNQ1 act	KCNQ1 inh	hERG rescue	Kir21 block
COCCOc1ccc(C(F)(F)F)cc1NC(=O)c1ccc(C)cc1	i	i	i	i	-5	0.76
N#C/C(=C\c1ccccc1)C(=O)N1CCN(c2ccccc2F)CC1	i	i	i	i	-7	-5.1*
S=c1[nH]nc(CSc2nc3ccccc3s2)n1C1CCCCC1	-7.5*	i	22*	i	4	-2.6
CC1CCN(CCOCCOc2ccc(Cl)cc2Br)CC1	i	i	i	6*	-9	-2.8
CNC(=S)N(C)/N=C1/C(=O)N(Cc2c(Cl)cccc2Cl)c2ccccc21	.	i	.	.	.	.
CC(=O)c1cccc(NC(=S)NCCCCc2ccccc2)c1	i	i	i	6*	-9	-1.4
C/C=C/C(=O)Nc1cccc(C2=NOC3(C2)C[C@@H](C(N)=O)N(C(=O)C(c2ccccc2)c2ccccc2)C3)c1 (some centres not stated)	i	i	i	i	-5	0.95
O=C(/C=C1\NC2(CCCC2)Cc2ccccc21)C(=O)N/N=C/c1ccccc1O	i	i	i	i	-12	-1.2
CCOc1ccccc1NC(=O)C1C2CCC(O2)C1C(=O)O (configuration not stated)	i	i	i	i	-1	-0.67
CN(C1CCCCC1)S(=O)(=O)c1cccc2nsnc12	i	i	i	i	-4	-5.1*
COc1ccc(N2CCN(C(=O)c3ccccc3F)CC2)c([N+](=O)[O-])c1	i	i	i	i	-2	-1.3
CCCCCCC1(C)NC(=O)N(C(C)C(=O)Nc2ccc(N3CCOCC3)cc2)C1=O (configuration not stated)	.	i	.	.	.	.
N#CC(C(=O)NC1CC1)c1nc2ccccc2nc1N1CCN(C/C=C/c2ccccc2)CC1 (configuration not stated)	i	i	i	6*	-17	-2.2
COc1ccc(CNCCC(c2ccc(F)cc2)c2ccc(OC)cc2)cc1 (configuration not stated)	i	i	i	7*	-22	-8.9*
CN(CCO)c1nc(N)c(C#N)c(CC#N)c1C#N	i	i	i	i	-8	-1.1
CCCCc1cc(=O)oc2cc(C)cc(OCC(=O)N3CCC(C(=O)O)(c4ccccc4)CC3)c12	i	i	i	i	-15	-0.77
Cc1onc(-c2c(F)cccc2Cl)c1C(=O)Nc1nnc(-c2ccccc2)s1	i	i	i	i	-6	0
Cc1cccc(OCc2n(CC(=O)OC3CC(C)CCC3C(C)C)c3ccccc3[n+]2C)c1 (configuration not stated)	i	-13*	i	9*	-31	-13*

Screening results deposited in PubChem by Johns Hopkins Ion Channel Center.
